Shown are actives, neighbours in structure and some others; about 2.5% of the full set was active somewhere.
ADAM10 inh = inhibitors of human ADAM10; O14672; recombinant ADAM10, EDANS/DABCYL FRET peptide cleavage, 3 h; inhibition, % at 7 µM; 370,000 tested, 0.62% active; AID 720582;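 active = inhibition above a per-campaign cutoff equal to the mean of compounds falling between control-based bounds plus 3 SD, cut at about 20% in these data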;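 also: 0% = DMSO wells while the 100% control is not disclosed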
GASC-1 inh = blocks human GASC-1 demethylase activity; Q9H3R0; 330,000 tested, 0.069% active; GST-JMJD2C(1-420) H3K9me3 demethylation, DELFIA europium; inhibition, % at 2.35 µM;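 active = more than half of a compound's replicate wells show inhibition beyond 50%, single wells judged on their own value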;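 also: signal counts dimethyl H3K9 product captured on neutravidin plate; 0% = median of DMSO wells and 100% = 0.3 times that DMSO median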
ADAM17 inh = ADAM17 inhibition, QFRET primary screen; P78536; recombinant ADAM17, EDANS/DABCYL FRET peptide cleavage; inhibition, % at 6.95 µM; 370,000 tested, 0.83% active; AID 720648;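 active = inhibition above the mean of compounds lying between control limits plus 3 SD, set per campaign, cut at about 8.5% in these data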;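 also: 0% = DMSO-only wells as the low control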
KLK7 zymogen act = activates the human kallikrein-7 zymogen. activation, % at 7 µM. purified proKLK7, EDANS-DABCYL substrate fluorescence; 100% is mature enzyme control, 0% vehicle. 370,000 tested, 0.9% active;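 active = activation above the mean of all tested compounds plus 3 SD, computed per campaign excluding outliers beyond control limits, cut at about 13% in these data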
Target sequence (P49862 whole entry, looked up): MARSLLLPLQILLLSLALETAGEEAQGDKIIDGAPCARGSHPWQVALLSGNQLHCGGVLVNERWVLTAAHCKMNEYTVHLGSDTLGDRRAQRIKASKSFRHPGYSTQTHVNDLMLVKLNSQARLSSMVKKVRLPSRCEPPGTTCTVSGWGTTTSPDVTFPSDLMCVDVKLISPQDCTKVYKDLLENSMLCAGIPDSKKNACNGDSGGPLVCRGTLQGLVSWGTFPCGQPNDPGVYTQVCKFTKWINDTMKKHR
NR2E3 ag-1 = activates human photoreceptor nuclear receptor NR2E3; GST-NR2E3/biotin-RetCOR TR-FRET, 1536-well; Q9Y5X4; inhibition of corepressor binding, % at 4.78 µM; 320,000 tested, 0.12% active;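 active = percent inhibition above the cutoff of mean plus 3 SD of all tested compounds, set per screening campaign, cut at about 20% in these data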;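 also: 0% = DMSO wells and 100% = biotin wells as full block of FRET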
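Material: NR2E3–RetCOR corepressor complex | Quantity: 1.35 nM GST-tagged NR2E3 final | Schedule: 5 h at 4 °C | Replication: Singlicate compound wells | Reagent: RetCOR corepressor, biotinylated, 7 nM | Controls: Biotin wells as high control, 0.6% DMSO wells as low control | Signal: TR-FRET, Eu(K)-anti-GST donor, streptavidin-D2 acceptor, ex 340, em 617/671 nm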
NR2E3 ag-2 = agonists of human NR2E3 nuclear receptor | CHO-S Gal4-NCOR/VP16-NR2E3 two-hybrid, luciferase | inhibition of corepressor binding, % at 3.98 µM | 360,000 tested, 0.35% active | AID 602229 | Q9Y5X4;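 active = inhibition above the mean of all tested compounds plus 3 SD, cut at about 70% in these data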;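 also: 0% = DMSO with NR2E3 transfected cells and 100% = cells lacking NR2E3 construct; higher means lower luciferase signal from less NR2E3 corepressor binding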
NR2E3 ag confirm = NR2E3 agonism confirmed in two-hybrid assay; shares compounds with NR2E3 ag-2; AID 624378; 2,300 tested, 51% active; inhibition, % at 3.98 µM; CHO-S mammalian two-hybrid NR2E3-NCOR, luciferase luminescence;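 active = average inhibition above a cutoff equal to the mean inhibition of all tested compounds plus one SD, cut at about 70% in these data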;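 also: 0% = DMSO in NR2E3 cells and 100% = DMSO in cells lacking NR2E3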
GAL4-VP16 luc = counter-screen for NR2E3 agonists: GAL4-VP16 reporter inhibitors; shares compounds with NR2E3 ag-2; 2,300 tested, 29% active; inhibition, % at 3.98 µM; AID 624379; CHO-S GAL4-VP16 luciferase reporter, luminescence;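 active = mean inhibition above a cutoff equal to the average over all tested compounds plus one standard deviation, cut at about 70% in these data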;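 also: luciferase from a UAS reporter driven by GAL4-VP16 transactivation; 0% = DMSO with VP16-transfected cells and 100% = DMSO with cells lacking VP16; higher means less reporter light so more repression of VP16 activity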
The depositor's hits bear a star; x = no result given.

SMILES	ADAM10 inh	GASC-1 inh	ADAM17 inh	KLK7 zymogen act	NR2E3 ag-1	NR2E3 ag-2	NR2E3 ag confirm	GAL4-VP16 luc
CCCCNC(=O)C1CCCN1C(=O)NCc1ccccc1OC (stereo unspecified)	-1.8	x	1.6	0.0	x	x	x	x
CN(CC(=O)Nc1cccc(F)c1)C(=O)/C=C/c1ccc(Br)s1	-39.9	-1.1	-12.8	-0.2	-3.0	9.3	x	x
Cn1nnnc1Sc1ncnc2scc(-c3cccc4ccccc34)c12	-11.1	x	-4.8	-0.8	x	59.7	58.8	69.2
CCC(=O)c1cc2c(C)cc(=O)oc2c(C)c1OC	-11.6	-18.6	-2.8	-0.5	0.1	-14.3	x	x
Cc1nn(C)c(C)c1/C=N/NC(=O)C(C)(C)Oc1ccc(Cl)cc1	x	3.9	x	x	4.3	7.1	x	x
COc1ccccc1CC1(C)C(=O)Nc2ccc(S(=O)(=O)NC3CCCCC3)cc21 (stereo unspecified)	6.4	x	1.0	0.0	x	18.1	x	x
Cc1ccccc1Oc1nc(-c2ccccn2)nc2ccccc12	-3.3	-3.6	-2.8	0.5	-2.2	65.9	26.6	29.3
C=CCn1c(SCC(=O)Nc2sccc2C(N)=O)nc2ccccc2c1=O	7.2	5.8	5.0	0.4	-2.9	6.5	x	x
CN(Cc1ccccc1)C(=O)c1ccc(NC(=O)Cc2ccc(NC(=O)C3CCCN(C(=O)C4CCC4)C3)cc2)cc1 (stereo unspecified)	1.5	x	-0.4	0.1	x	-6.8	x	x
Cc1cccc(NC(=O)CSc2nnc(-c3cc(C)n(-c4ccccc4)c3C)o2)c1C	16.2	10.7	4.7	0.0	1.0	-20.9	x	x
CCc1nc2ccc(C(=O)N(C)C(C)C)cn2c1N(CC)Cc1cccc(Br)c1	3.6	x	1.6	0.6	x	72.2*	69.2	-9.8
C=C1CCC2C(C)(C)CCC[C@]2(C)[C@H]1CC1=C(O)C(=O)C(CO)=CC1=O (stereo partly specified)	6.3	x	-4.0	0.1	x	x	x	x
CC1(C)CCC[C@]2(C)C(CS(=O)c3ccccc3)=C(C=O)CC[C@@H]12 (stereo partly specified)	-3.9	-2.1	0.7	0.0	-3.7	-6.7	x	x
Cc1ccc(S(=O)(=O)N(CC(=O)Nc2ccccc2C(=O)O)c2cccc(Cl)c2C)cc1	-1.0	4.5	-1.4	-0.4	-0.3	89.8*	97.8*	36.7
COc1cccc(CN2CCN(C(=O)[C@H]3O[C@@H](n4cnc5c(N)ncnc54)[C@H](O)[C@@H]3O)CC2=O)c1	-10.3	x	-7.0	-0.6	x	17.5	x	x
COc1ccc2ccccc2c1/C=N/NC(=O)c1nnn(-c2nonc2N)c1CN(C)C	-1.9	2.0	3.5	0.7	4.5	-20.2	x	x
CCn1c2ccccc2c2cc(NC(=O)CSc3nnc(-c4ccccc4)n3Cc3ccco3)ccc21	5.2	x	3.3	-0.5	x	x	x	x
O=C(NCc1ccccc1Cl)c1ccc2nc([C@@H]3O[C@H](CO)[C@@H](O)[C@H]3O)[nH]c2c1	4.3	x	2.3	0.2	x	-27.1	x	x
CCCCNC(=O)C1(C(C)=O)CC(C(=O)OCC)=NO1 (stereo unspecified)	-3.4	x	0.1	-0.7	x	x	x	x
Cc1cccc(C)c1NC(=O)C1(C)CN(S(C)(=O)=O)CC(=O)N1CCc1ccc(O)cc1 (stereo unspecified)	-16.9	x	-3.7	0.1	x	x	x	x
Cc1ccc(NC(=O)CNC(=O)c2ccc(Oc3ccccc3)cc2)nc1	0.8	-4.1	-1.2	1.2	0.9	-4.6	x	x
N#C/C(=C\c1cc2c(cc1Br)OCO2)C(=O)NCC1CCCO1 (stereo unspecified)	0.8	5.7	0.5	-0.7	-4.4	2.1	x	x
Cc1cc(C)cc(NC(=O)C2(C(=O)C3CC3)CC(c3ccccc3C(F)(F)F)=NO2)c1 (stereo unspecified)	12.2	x	6.5	0.4	x	x	x	x
CSc1ccc(COC(=O)c2cc([N+](=O)[O-])ccc2N2CCOCC2)cc1	8.7	-1.1	2.5	0.4	-0.7	60.5	12.0	26.9

Screening results deposited in PubChem by several laboratories.
